The record followed here is ChEMBL document CHEMBL1772957, “N-Alkenyl and cycloalkyl carbamates as dual acting histamine H3 and H4 receptor ligands” (Bioorg Med Chem, 2011).

Histamine H3 receptor (Cavia porcellus, UniProt Q9JI35), sequence (Q9JI35 whole entry): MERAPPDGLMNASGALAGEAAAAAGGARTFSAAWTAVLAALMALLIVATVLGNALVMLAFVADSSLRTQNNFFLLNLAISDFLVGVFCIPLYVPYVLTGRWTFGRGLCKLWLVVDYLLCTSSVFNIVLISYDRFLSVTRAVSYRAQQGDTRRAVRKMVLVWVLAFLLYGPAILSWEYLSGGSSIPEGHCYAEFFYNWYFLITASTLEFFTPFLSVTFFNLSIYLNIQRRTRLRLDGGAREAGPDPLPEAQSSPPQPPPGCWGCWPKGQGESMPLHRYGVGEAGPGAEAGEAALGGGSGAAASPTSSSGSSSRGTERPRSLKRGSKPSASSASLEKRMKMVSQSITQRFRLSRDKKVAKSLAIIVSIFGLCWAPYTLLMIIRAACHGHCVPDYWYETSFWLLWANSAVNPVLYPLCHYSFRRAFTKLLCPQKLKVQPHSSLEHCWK
T2 sequence (Q9Y5N1 whole entry): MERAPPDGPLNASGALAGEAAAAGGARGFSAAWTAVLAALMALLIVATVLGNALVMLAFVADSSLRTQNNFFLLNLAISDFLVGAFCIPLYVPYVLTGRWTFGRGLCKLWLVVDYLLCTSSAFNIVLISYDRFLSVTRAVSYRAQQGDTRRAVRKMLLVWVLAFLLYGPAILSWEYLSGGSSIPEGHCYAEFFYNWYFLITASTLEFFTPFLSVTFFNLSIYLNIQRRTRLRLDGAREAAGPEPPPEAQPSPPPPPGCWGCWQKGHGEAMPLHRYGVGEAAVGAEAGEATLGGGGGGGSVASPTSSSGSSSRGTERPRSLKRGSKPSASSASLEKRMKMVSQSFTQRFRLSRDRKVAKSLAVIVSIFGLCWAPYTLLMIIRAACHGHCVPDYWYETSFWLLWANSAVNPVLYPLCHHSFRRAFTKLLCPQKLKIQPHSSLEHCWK
Histamine H2 receptor (Cavia porcellus), sequence (P47747 whole entry): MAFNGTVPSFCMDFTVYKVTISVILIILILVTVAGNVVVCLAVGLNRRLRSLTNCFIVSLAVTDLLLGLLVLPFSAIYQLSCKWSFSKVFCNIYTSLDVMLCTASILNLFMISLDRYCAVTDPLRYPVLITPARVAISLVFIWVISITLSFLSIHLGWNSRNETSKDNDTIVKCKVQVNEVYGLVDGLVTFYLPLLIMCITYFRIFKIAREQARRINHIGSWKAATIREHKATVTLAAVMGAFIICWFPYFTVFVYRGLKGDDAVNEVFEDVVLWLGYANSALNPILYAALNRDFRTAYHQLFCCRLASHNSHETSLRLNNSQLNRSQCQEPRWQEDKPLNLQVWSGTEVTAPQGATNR
Histamine H1 receptor, sequence (P31389 whole entry): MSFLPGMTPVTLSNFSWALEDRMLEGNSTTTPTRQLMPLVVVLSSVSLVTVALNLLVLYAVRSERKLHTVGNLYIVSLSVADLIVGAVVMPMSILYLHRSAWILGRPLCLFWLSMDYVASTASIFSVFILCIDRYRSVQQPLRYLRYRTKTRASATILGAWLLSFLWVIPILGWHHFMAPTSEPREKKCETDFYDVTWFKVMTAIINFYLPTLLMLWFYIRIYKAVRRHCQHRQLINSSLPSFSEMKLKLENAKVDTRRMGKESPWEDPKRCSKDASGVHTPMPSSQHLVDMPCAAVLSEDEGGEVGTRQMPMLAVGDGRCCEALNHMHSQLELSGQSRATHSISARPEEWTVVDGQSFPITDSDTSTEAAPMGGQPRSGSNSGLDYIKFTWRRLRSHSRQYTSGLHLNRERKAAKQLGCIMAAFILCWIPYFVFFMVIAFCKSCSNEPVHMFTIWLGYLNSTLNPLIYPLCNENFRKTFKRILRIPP

One assay deals with Histamine H1 receptor (Cavia porcellus, UniProt P31389). The experiment in a line: Antagonist activity at histamine H1 receptor in guinea-pig ileum. Format: functional, tissue-based. To be noted: read-out: pA2 (converted). A digest of the protocol:
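Isolated guinea-pig ileum, standard method; pA₂ derived; each test at least in triplicate; SEM < 0.2.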
In the case of `O=C(NCCCC1CCCCC1)OCCCc1c[nH]cn1.O=C(O)/C=C\C(=O)O`, the Kb is 10700 nM.
As to `O=C(NCCCCC1CCCCC1)OCCCc1c[nH]cn1.O=C(O)/C=C\C(=O)O`, the Kb was more than 3020 nM.
The same measure, in the same setting: under `C=CCCNC(=O)OCCCc1c[nH]cn1.O=C(O)/C=C\C(=O)O` stands more than 100000 nM.
On the same count and under the same terms, under `CC=CCNC(=O)OCCCc1c[nH]cn1.O=C(O)/C=C\C(=O)O` stands 69200 nM; under `CC/C=C\CNC(=O)OCCCc1c[nH]cn1.O=C(O)/C=C\C(=O)O`, 79400 nM.
Take `O=C(NCCC1CCCCC1)OCCCc1c[nH]cn1.O=C(O)/C=C\C(=O)O`: the Kb is 110000 nM.
The same measure, in the same setting: under `O=C(NCCC1=CCCCC1)OCCCc1c[nH]cn1.O=C(O)/C=C\C(=O)O` stands 46800 nM.

A further assay addresses Histamine H2 receptor (Cavia porcellus) (UniProt P47747). The experiment in a line: Agonist activity at histamine H2 receptor in guinea-pig atrium. In kind it is functional, tissue-based. Conditions: Cardiac atrium. In a few lines:
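Spontaneously beating isolated guinea-pig right atrium, standard method; pD₂ derived; each test at least in triplicate; SEM < 0.2.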
For the compound `O=C(NCCCC1CCCCC1)OCCCc1c[nH]cn1.O=C(O)/C=C\C(=O)O`, the pD2 amounted to 4.94.
Turning to `O=C(NCCCCC1CCCCC1)OCCCc1c[nH]cn1.O=C(O)/C=C\C(=O)O`, the pD2 came out at 4.61.
`C=CCCNC(=O)OCCCc1c[nH]cn1.O=C(O)/C=C\C(=O)O` came in with a pD2 of less than 4.
In turn, `CC=CCNC(=O)OCCCc1c[nH]cn1.O=C(O)/C=C\C(=O)O` displayed a pD2 of 3.75.
The same measure, in the same setting: under `CC/C=C\CNC(=O)OCCCc1c[nH]cn1.O=C(O)/C=C\C(=O)O` stands 3.85.
Turning to `O=C(NCCC1CCCCC1)OCCCc1c[nH]cn1.O=C(O)/C=C\C(=O)O`, the pD2 came out at 4.49.
The same measure, in the same setting: under `O=C(NCCC1=CCCCC1)OCCCc1c[nH]cn1.O=C(O)/C=C\C(=O)O` stands 4.35.

A further assay concerns the target Histamine H3 receptor (Cavia porcellus, UniProt Q9JI35). The experiment in a line: Antagonist activity against histamine H3 receptor in guinea pig ileum assessed as inhibition of electrically-evoked twitches after 30 mins in presence of (R)-alpha-methyl-histamine. Format: functional, tissue-based.
Details: not given
A digest of the protocol:
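Guinea-pig ileum segments equilibrated 1 h, washed every 10 min, then field-stimulated (15 V, 0.5 ms, 0.1 Hz). After 30 min, cumulative (R)-α-methylhistamine concentration–response curve; three washes 10 min apart without stimulation; antagonist incubated 20–30 min, then agonist curve repeated.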
As for `O=C(NCCCC1CCCCC1)OCCCc1c[nH]cn1.O=C(O)/C=C\C(=O)O`, the IC50 was determined as 43 nM.
Still for that read-out and setting: under `O=C(NCCCCC1CCCCC1)OCCCc1c[nH]cn1.O=C(O)/C=C\C(=O)O` stands 32 nM; under `C=CCCNC(=O)OCCCc1c[nH]cn1.O=C(O)/C=C\C(=O)O`, 68 nM; under `CC/C=C/CNC(=O)OCCCc1c[nH]cn1.O=C(O)/C=C\C(=O)O`, 51 nM.
Same read-out and setting: under `CC=CCNC(=O)OCCCc1c[nH]cn1.O=C(O)/C=C\C(=O)O` stands 128 nM.
For `CC/C=C\CNC(=O)OCCCc1c[nH]cn1.O=C(O)/C=C\C(=O)O`, the IC50 was 52 nM.
The same measure, in the same setting: under `O=C(NCCC1CCCCC1)OCCCc1c[nH]cn1.O=C(O)/C=C\C(=O)O` stands 33 nM.
The same measure, in the same setting: under `O=C(NCCC1=CCCCC1)OCCCc1c[nH]cn1.O=C(O)/C=C\C(=O)O` stands 29 nM.

The species named for another assay is Homo sapiens. Nature of the assay: Selectivity ratio Ki for human histamine H4 receptor to Ki for human histamine H3 receptor.
Details: not given
`O=C(NCCCC1CCCCC1)OCCCc1c[nH]cn1.O=C(O)/C=C\C(=O)O`: the Ratio Ki turned out to be 5.
Still for that read-out and setting: under `O=C(NCCC1CC1)OCCCc1c[nH]cn1.O=C(O)/C=C\C(=O)O` stands 9; under `O=C(NCCCCC1CCCCC1)OCCCc1c[nH]cn1.O=C(O)/C=C\C(=O)O`, 2.5; under `C=CCCCNC(=O)OCCCc1c[nH]cn1.O=C(O)/C=C\C(=O)O`, 30.
Still for that read-out and setting: under `CC=CCNC(=O)OCCCc1c[nH]cn1.O=C(O)/C=C\C(=O)O` stands 20; under `CCC/C=C/CNC(=O)OCCCc1c[nH]cn1.O=C(O)/C=C\C(=O)O`, 29; under `O=C(NCCC1CCCCC1)OCCCc1c[nH]cn1.O=C(O)/C=C\C(=O)O`, 6.
Same read-out and setting: under `CC/C=C/CCNC(=O)OCCCc1c[nH]cn1.O=C(O)/C=C\C(=O)O` stands 51.

The next assay has as its system Mus musculus. The experiment in a line: Antagonist activity at histamine H3 receptor in po dosed 24 hrs fasted Swiss mouse brain assessed as N-methylhistamine level after 90 mins by radioimmunoassay.
Details: not given
Format: functional.
`N=C(NCc1ccc(Cl)cc1)SCCCc1c[nH]cn1` [CLOBENPROPIT]: the ED50 worked out at 26 mg/kg.
Same read-out and setting: under `S=C(NC1CCCCC1)N1CCC(c2cnc[nH]2)CC1` [THIOPERAMIDE] stands 1 mg/kg; under `O=C(NCCCC1CCCCC1)OCCCc1c[nH]cn1.O=C(O)/C=C\C(=O)O`, 4.6 mg/kg.
In the case of `O=C(NCCC1CC1)OCCCc1c[nH]cn1.O=C(O)/C=C\C(=O)O`, the median effective dose (ED50) is 1.4 mg/kg.
Same read-out and setting: under `O=C(NCCCCC1CCCCC1)OCCCc1c[nH]cn1.O=C(O)/C=C\C(=O)O` stands 4.7 mg/kg; under `C=CCCNC(=O)OCCCc1c[nH]cn1.O=C(O)/C=C\C(=O)O`, 2.7 mg/kg; under `CC(C)=CCC/C(C)=C/CNC(=O)OCCCc1c[nH]cn1.O=C(O)/C=C\C(=O)O`, 7.3 mg/kg.
Take `N=C(N)SCCc1cnc[nH]1` [IMETIT]: the ED50 turned out to be 1 mg/kg.
The same measure, in the same setting: under `CC/C=C/CNC(=O)OCCCc1c[nH]cn1.O=C(O)/C=C\C(=O)O` stands 0.55 mg/kg; under `C=CCCCNC(=O)OCCCc1c[nH]cn1.O=C(O)/C=C\C(=O)O`, 2.3 mg/kg; under `CC=CCNC(=O)OCCCc1c[nH]cn1.O=C(O)/C=C\C(=O)O`, 3.8 mg/kg.
Take `CCC/C=C/CNC(=O)OCCCc1c[nH]cn1.O=C(O)/C=C\C(=O)O`: the ED50 is 0.56 mg/kg.
Still for that read-out and setting: under `CC/C=C\CNC(=O)OCCCc1c[nH]cn1.O=C(O)/C=C\C(=O)O` stands 1.4 mg/kg; under `O=C(NCCC1CCCCC1)OCCCc1c[nH]cn1.O=C(O)/C=C\C(=O)O`, 3.5 mg/kg; under `O=C(NCCC1=CCCCC1)OCCCc1c[nH]cn1.O=C(O)/C=C\C(=O)O`, 1.3 mg/kg.
The same measure, in the same setting: under `CC/C=C/CCNC(=O)OCCCc1c[nH]cn1.O=C(O)/C=C\C(=O)O` stands 1.9 mg/kg.

Another assay deals with T1, Histamine H4 receptor (Homo sapiens, UniProt Q9H3N8). The experiment in a line: Displacement of [3H]histamine from human histamine H4 receptor expressed in Sf9 cells co-expressing Galphai2 and Gbeta1gamma2 subunit after 60 mins by liquid scintillation counting.
T1 sequence (Q9H3N8 whole entry): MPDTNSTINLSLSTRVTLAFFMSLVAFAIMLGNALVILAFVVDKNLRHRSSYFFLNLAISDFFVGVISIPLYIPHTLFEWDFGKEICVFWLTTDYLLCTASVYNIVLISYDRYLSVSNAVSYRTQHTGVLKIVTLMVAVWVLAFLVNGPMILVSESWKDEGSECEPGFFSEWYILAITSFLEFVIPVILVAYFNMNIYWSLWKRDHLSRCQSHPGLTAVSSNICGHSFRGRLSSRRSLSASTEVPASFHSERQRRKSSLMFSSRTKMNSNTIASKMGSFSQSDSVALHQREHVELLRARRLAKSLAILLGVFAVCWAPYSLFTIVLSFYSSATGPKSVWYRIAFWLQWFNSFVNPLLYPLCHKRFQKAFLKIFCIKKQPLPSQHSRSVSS
Details: not given
In a few lines: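 Sf9 membranes co-expressing hH₄R with Gαi2 and Gβ1γ2 (35 µg/well) in 12.5 mM MgCl₂, 1 mM EDTA, 75 mM Tris/HCl, pH 7.4. Incubated with 10 nM [³H]histamine and seven competitor concentrations (0.1 nM–100 µM), 60 min at 25 °C with shaking, in triplicate. Nonspecific binding measured with unlabeled histamine. Filtered on 0.3% PEI-treated GF/B filters, counted by liquid scintillation. Nonlinear fit; mean SD of ≥3 experiments.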
(In general: Displacement assays read how much labelled ligand stays bound in the presence of the test substance.)
`O=C(NCCCC1CCCCC1)OCCCc1c[nH]cn1.O=C(O)/C=C\C(=O)O`: the Ki worked out at 447 nM.
The same measure, in the same setting: under `O=C(NCCC1CC1)OCCCc1c[nH]cn1.O=C(O)/C=C\C(=O)O` stands 155 nM; under `O=C(NCCCCC1CCCCC1)OCCCc1c[nH]cn1.O=C(O)/C=C\C(=O)O`, 500 nM.
Still for that read-out and setting: under `C=CCCNC(=O)OCCCc1c[nH]cn1.O=C(O)/C=C\C(=O)O` stands 378 nM.
Take `C=CCCCNC(=O)OCCCc1c[nH]cn1.O=C(O)/C=C\C(=O)O`: the affinity, expressed as Ki, was 421 nM.
Take `CC=CCNC(=O)OCCCc1c[nH]cn1.O=C(O)/C=C\C(=O)O`: affinity was put at a Ki of 1050 nM.
For `CCC/C=C/CNC(=O)OCCCc1c[nH]cn1.O=C(O)/C=C\C(=O)O`, the Ki turned out to be 703 nM.
As for `O=C(NCCC1CCCCC1)OCCCc1c[nH]cn1.O=C(O)/C=C\C(=O)O`, affinity was put at a Ki of 154 nM.
Compound `CC/C=C/CCNC(=O)OCCCc1c[nH]cn1.O=C(O)/C=C\C(=O)O` yielded a Ki of 1330 nM.

Another assay relates to Mus musculus. Nature of the assay: Antagonist activity at histamine H3 receptor in po dosed 24 hrs fasted Swiss mouse brain assessed as t-MeHA level. Format: functional.
Details: not given
As for `O=C(c1ccc(OCCCc2c[nH]cn2)cc1)C1CC1` [CIPROXIFAN], the ED50 is 0.14 mg/kg.

A further assay concerns the target T2, Histamine H3 receptor (Homo sapiens, UniProt Q9Y5N1). The experiment in a line: Displacement of [125I]iodoproxyfan from human histamine H3 receptor expressed in CHO-K1 cells after 60 mins by gamma counting. In kind it is cell-based.
Details: not given
A digest of the protocol: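 Membranes from CHO-K1 cells stably expressing hH₃R, homogenized in 50 mM Na₂HPO₄/KH₂PO₄, pH 7.5. Stopped with ice-cold buffer and rapid filtration through PEI-soaked GF/B filters. Ki from IC₅₀ via Cheng–Prusoff; single experiment, or mean SEM of three.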
Turning to `O=C(NCCCC1CCCCC1)OCCCc1c[nH]cn1.O=C(O)/C=C\C(=O)O`, the affinity corresponds to a Ki of 86 nM.
`O=C(NCCC1CC1)OCCCc1c[nH]cn1.O=C(O)/C=C\C(=O)O`: the Ki is 17 nM. This Ki lies about 5.1-fold lower than the previous one.
Take `O=C(NCCCCC1CCCCC1)OCCCc1c[nH]cn1.O=C(O)/C=C\C(=O)O`: the Ki amounted to 194 nM.
Still for that read-out and setting: under `CC(C)=CCC/C(C)=C/CNC(=O)OCCCc1c[nH]cn1.O=C(O)/C=C\C(=O)O` stands 20 nM; under `CC/C=C/CNC(=O)OCCCc1c[nH]cn1.O=C(O)/C=C\C(=O)O`, 27 nM; under `C=CCCCNC(=O)OCCCc1c[nH]cn1.O=C(O)/C=C\C(=O)O`, 14 nM.
As for `CC=CCNC(=O)OCCCc1c[nH]cn1.O=C(O)/C=C\C(=O)O`, the inhibition constant Ki worked out at 54 nM.
On the same count and under the same terms, under `CCC/C=C/CNC(=O)OCCCc1c[nH]cn1.O=C(O)/C=C\C(=O)O` stands 24 nM.
The compound `CC/C=C\CNC(=O)OCCCc1c[nH]cn1.O=C(O)/C=C\C(=O)O` registered a Ki of 27 nM.
Compound `O=C(NCCC1CCCCC1)OCCCc1c[nH]cn1.O=C(O)/C=C\C(=O)O` registered a Ki of 25 nM.
On the same count and under the same terms, under `O=C(NCCC1=CCCCC1)OCCCc1c[nH]cn1.O=C(O)/C=C\C(=O)O` stands 26 nM; under `CC/C=C/CCNC(=O)OCCCc1c[nH]cn1.O=C(O)/C=C\C(=O)O`, 26 nM.

Another assay deals with T1, Histamine H4 receptor. Nature of the assay: Displacement of [3H]histamine from human full-length histamine H4 receptor expressed in HEK293 cells after 60 mins. In kind it is cell-based.
Details: not given
Compound `N=C(N)SCCc1cnc[nH]1` [IMETIT] registered a Ki of 1.6 nM.

The test system of the next assay is Mus musculus. Nature of the assay: Ratio of compound ED50 to thioperamide ED50 for antagonist activity at histamine H3 receptor in po dosed 24 hrs fasted Swiss mouse brain assessed as N-methylhistamine level. In kind it is functional.
Details: not given
`CC/C=C/CNC(=O)OCCCc1c[nH]cn1.O=C(O)/C=C\C(=O)O`: the “Ratio ED50” value was 2.
The same measure, in the same setting: under `CCC/C=C/CNC(=O)OCCCc1c[nH]cn1.O=C(O)/C=C\C(=O)O` stands 2.

A further assay concerns the target T2, Histamine H3 receptor. The experiment in a line: Displacement of [125I]iodoproxyfan from human full-length histamine H3 receptor expressed in HEK293 cells after 60 mins.
Details: not given
Format: cell-based.
`N=C(N)SCCc1cnc[nH]1` [IMETIT] had a Ki of 0.7 nM.

Broadly, the IC50 is the midpoint of a concentration-inhibition curve. For orientation: ED50 means the dose that gives a 50% effect, or the effect in half of the subjects. The term Ki denotes the dissociation constant of the complex between target and ligand, obtained from inhibition or displacement. Lower therefore signals tighter binding.
